Ecoli WT expand = E. coli BW25113 growth inhibition, expanded screen; OD600 absorbance; growth inhibition, % at 100 µM; 98,000 tested, 0.15% active;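 active = growth inhibition above about 50% at one test dose, limit read from the data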;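 note: growth measured after 20 h incubation at 37 °C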
PostGolgi ctrl = growth of the yeast control strain, post-Golgi counter-screen | efflux-deficient yeast background strain, growth absorbance A615, 16 h | AID 738 | 98,000 tested, 5% active | inhibition, % at 10 µM
tolC growth inh = E. coli tolC mutant growth inhibition. E. coli BW25113 tolC mutant growth, OD615. growth inhibition, % at 10 µM (by protocol). 65,000 tested, 2.2% active;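 active = growth inhibition at or above a cutoff equal to the mean over every tested compound plus 3 SD, cut at about 60% in these data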;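 note: growth measured after 20 h incubation at 37 °C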
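Test system: tolC-deleted E. coli BW25113; medium: LB with kanamycin 50 µg/mL; compound: single-point testing at 10 µM; incubation: 20 h compound exposure of bacteria at 37 °C; signal: OD at 615 nm; evaluation: growth inhibition in percent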
Cav3 T inh = blocks human Cav3.2 T-type calcium channel; O95180; Cav3.2-expressing cells, Fluo-4 calcium fluorescence FDSS; active compounds read low; B-score at 10 µM; 100,000 tested, 4% active; AID 449739;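 active = single-dose well whose peak fluorescence ratio is a statistical outlier from its plate by either plate-standardised score or position-corrected B-score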
PostGolgi yeast = growth inhibition of a yeast mutant, post-Golgi transport screen. post-Golgi transport phenotypic cell assay. inhibition, % at 10 µM. 98,000 tested, 0.9% active. AID 739;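 note: yeast cells grown in 1536-well plates; yeast grown about 18 h at 30C before absorbance read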
Pyk2 oligo antag = Pyk2 (human) oligomerization antagonism; z-score (the deposit names both 25 µM and 10 µM); AID 1347419; 99,000 tested, 0.83% active; Q293 cells, Pyk2 FERM NanoBiT luminescence; active compounds read low;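 active = Z-score of -3 or lower, scaled per plate to the spread of control and sample wells; inactive = z-score above -3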;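 note: negative z-score means lost luminescence so less FERM oligomerization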
Target sequence (Q14289 whole entry, looked up): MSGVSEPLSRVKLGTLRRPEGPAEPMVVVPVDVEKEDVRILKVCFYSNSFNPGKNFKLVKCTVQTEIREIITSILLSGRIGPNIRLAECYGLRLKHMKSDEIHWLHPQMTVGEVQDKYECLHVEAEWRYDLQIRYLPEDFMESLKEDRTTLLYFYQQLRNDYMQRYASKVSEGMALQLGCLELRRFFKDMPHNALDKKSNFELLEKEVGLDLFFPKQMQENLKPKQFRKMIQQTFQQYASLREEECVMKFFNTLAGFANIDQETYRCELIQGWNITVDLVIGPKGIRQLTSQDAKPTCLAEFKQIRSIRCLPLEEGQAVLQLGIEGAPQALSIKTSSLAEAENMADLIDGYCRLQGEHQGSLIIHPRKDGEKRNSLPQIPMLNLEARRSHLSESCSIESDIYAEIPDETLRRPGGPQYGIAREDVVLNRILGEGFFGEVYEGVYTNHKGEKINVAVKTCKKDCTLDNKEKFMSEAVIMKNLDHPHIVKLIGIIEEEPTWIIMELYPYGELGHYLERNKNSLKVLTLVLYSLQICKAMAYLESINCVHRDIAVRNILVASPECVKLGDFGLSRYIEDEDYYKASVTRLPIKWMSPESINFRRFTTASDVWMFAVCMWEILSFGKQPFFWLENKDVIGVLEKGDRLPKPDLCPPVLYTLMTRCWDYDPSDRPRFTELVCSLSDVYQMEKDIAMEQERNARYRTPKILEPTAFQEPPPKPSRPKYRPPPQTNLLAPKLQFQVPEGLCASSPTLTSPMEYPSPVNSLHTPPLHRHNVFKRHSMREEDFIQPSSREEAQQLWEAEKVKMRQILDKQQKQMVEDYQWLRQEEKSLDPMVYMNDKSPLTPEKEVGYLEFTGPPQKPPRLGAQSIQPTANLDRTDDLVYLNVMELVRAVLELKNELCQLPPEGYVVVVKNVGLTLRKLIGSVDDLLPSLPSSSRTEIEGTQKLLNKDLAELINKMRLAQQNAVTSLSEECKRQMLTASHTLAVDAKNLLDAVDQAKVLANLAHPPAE
* hit, by the source's call; / = no result shown. An excerpt weighted towards active compounds, which were near 8.7% of everything screened. Cut-off read from the data, not from the text of the source, unless noted: active = inhibition above about 30%; inactive = the rest.

SMILES	Ecoli WT expand	PostGolgi ctrl	tolC growth inh	Cav3 T inh	PostGolgi yeast	Pyk2 oligo antag
CCOC(=O)c1ccccc1NC(=O)CSc1nnc(COc2ccccc2C)n1C	-4	38*	49	-4.6*	2	-0.72
CC1(C)Cc2c(sc3c2c(=N)n(Cc2ccco2)c(=O)n3Cc2ccc(Cl)cc2)CO1	-20	97*	64*	-1.7	6	-1.2
CCN1CCCc2cc(CN(CCN3CCOCC3)C(=O)Nc3ccc(C)c(C)c3)ccc21	-8	15	/	-0.96	2	0.84
CC(=O)c1sc(NC(=O)C2(F)C(F)(F)C(F)(F)C(F)(F)C(F)(F)C2(F)F)nc1C	8	22	100*	-4*	-1	-2.4
O=C(NCCN1CCOCC1)C1CCC(=O)N1C1CCCCC1 (stereo not drawn)	-2	3	-15	-1.3	1	-0.03
CCOC(=O)C1=C(O)C(Nc2nccs2)(C(F)(F)F)N=C1C (stereo not drawn)	3	35*	-15	/	1	-1
CCCCOC(=O)C(C#N)c1nc2ccccc2nc1N1CCOCC1 (stereo not drawn)	3	37*	14	-0.047	0	-2
CC(N1CCOC1=O)S(=O)(=O)c1ccccc1 (stereo not drawn)	6	14	/	-0.59	19	0.74
COc1ccc(C(=O)NN(C)c2nc(-c3ccccc3)nnc2C(F)(F)F)cc1	-5	35*	/	/	2	1.3
CCN(CC)C(=O)CSc1nnc(CNc2ccc(F)cc2)o1	0	2	/	0.4	2	0.41
COc1ccccc1C(c1nnnn1CCc1ccccc1)N1CCCCCC1 (stereo not drawn)	3	3	/	-9*	-3	-2
CC(C)(C)OC(=O)N1CCC2(CC1)Oc1ccc(F)cc1C(=O)C21CC(c2ccc(Cl)cc2)=NO1 (stereo not drawn)	/	/	/	-0.33	/	/
COc1ccc(CNc2nc3c(c(=O)n(Cc4ccc(F)cc4)c(=O)n3C)n2C)cc1	10	20	71*	/	-5	-2.1
Cc1c(C(=O)Nc2ccc3c(c2)OCCO3)sc2nc(-c3ccccc3)cn12	/	/	46	0.28	/	-3.6*
O=S(=O)(c1cccc(S(=O)(=O)N2CCC(Cc3ccccc3)CC2)c1)N1CCOCC1	-13	13	21	-5.9*	-6	-0.81
COCCCNc1cc(C)nc2ccccc12	-10	9	/	0.79	-3	-0.43
COC(=O)c1c(NS(=O)(=O)Cc2ccccc2)sc2c1CCCC2	-4	41*	/	-4.2	-5	-0.59
CCOc1cc(C(=S)N2CCC(O)CC2)ccc1OS(=O)(=O)c1ccc(Br)cc1	-7	14	/	-4.9*	-4	-0.26
Cc1cc(C)cc(-n2cc3c(=O)n(C)c(=O)n(C)c3c2)c1	/	/	11	/	/	/
Cc1cc(C)c(S(=O)(=O)NCCn2c(C)cc3ccccc32)c(C)c1	-9	44*	/	-0.097	-3	/
Cc1cc(C)n(-c2nc3ccccc3nc2N2CCOCC2)n1	/	/	-1	/	/	/
CCCCC1=CC2=CC(=O)C(C)(OC(=O)c3cnc4ccccc4n3)C(=O)C2=CO1 (stereo not drawn)	/	/	/	0.44	/	/
Cc1ccc(C(=O)O/N=C(/c2nonc2N)N(C)C)cc1	-1	3	/	1.3	2	-0.04
O=C1C=C(c2cccc(O)c2)CCC1	/	/	/	1.1	/	/
N#C/C(=C/c1ccc(Sc2nc3ccccc3[nH]2)o1)c1cccc(Br)c1	-11	32*	/	-2.1	0	-3.1*
SMILES	Ecoli WT expand	PostGolgi ctrl	tolC growth inh	Cav3 T inh	PostGolgi yeast	Pyk2 oligo antag
O=C(NCc1ccco1)C(Cc1ccccc1)N1C(=O)C2C3C=CC(C3)C2C1=O (stereo not drawn)	4	8	1	-0.0032	2	1.4
CCn1c(CC(=O)Nc2cccc(OC)c2)nnc1SCC(=O)Nc1nccs1	5	5	-7	-5*	-3	-0.38
O=C(COc1ccccc1)NNC(=S)NC(=O)c1ccc(Cl)cc1Cl	/	/	/	-4.1*	/	/
O=C(Nc1nc(-c2cc(Cl)sc2Cl)cs1)c1cccs1	-12	14	100*	-2	14	-2.9
CN1CCN(c2cc(-c3ccccc3)nc3cc(-c4ccc(F)cc4)nn23)CC1	-5	73*	/	0.77	23	-0.46
N#CCSc1nnc(Cc2cccc3ccccc23)n1C1CCCCC1	-5	26	50	-5.7*	0	-2
COc1ccc2cc(CCNC(=O)c3c(-c4ccccc4Cl)noc3C)c(=O)[nH]c2c1	5	8	21	/	1	/
CCOc1ccc(C(=O)N2CCC(C(=O)c3ccc4c(c3)OCCO4)CC2)cc1	-16	5	14	-0.93	6	-2.6
c1ccc(Cn2c(CNc3nc4ccccc4n3CCN3CCCCC3)nc3ccccc32)cc1	/	/	/	-3.8*	/	0.25
CCCOC(=O)c1ccc(Oc2c(-c3ccc(OCC)cc3O)n[nH]c2C)cc1	13	11	26	-0.2	-6	-2
Cc1cc(C)c(C#N)c(SCC(=O)N2CCN(Cc3ccccc3)CC2)n1	-2	31*	9	-1	16	0.64
CC1=C(C(=O)OC2CCCCC2)C(c2ccco2)C2=C(CC(C)(C)CC2=O)N1 (stereo not drawn)	-3	41*	42	-2.6	19	-3.3*
CC(C)(C)n1nnnc1CN(Cc1ccco1)Cc1cc2cc3c(cc2[nH]c1=O)OCO3	-1	1	-1	0.37	-3	0.35
COC(=O)c1ccccc1NC(=O)C1CCCN(S(=O)(=O)c2ccccc2)C1 (stereo not drawn)	-10	41*	32	-0.62	-7	-1.4
NC(=O)NOCc1ncc(C(F)(F)F)cc1Cl	7	12	/	0.076	10	0.72
Cc1ccc(S(=O)(=O)n2nc(-c3ccc(Cl)cc3)nc2NCc2ccco2)cc1	-17	3	14	-6.6*	-18	-0.7
Cc1cc(C)cc(-n2nnc(C(=O)NCc3ccccc3Cl)c2N)c1	6	-5	0	-0.49	-2	-0.85
CC(=O)NC1=C(C#N)C(c2ccccc2)c2c(ccc3ccccc23)O1 (stereo not drawn)	-16	24	/	-0.54	-8	-0.34
CN(C)/C=c1\sc2c(C#N)cc(C(=O)c3ccc(Br)cc3)n2c1=O	-14	3	6	-6.9*	-11	-1.1
O=C(CSCCSCC(=O)c1ccco1)c1ccco1	13	6	9	0.62	0	/
COc1ccccc1N1CCN(c2nc3ccccc3nc2C(C#N)C(=O)OC(C)C)CC1 (stereo not drawn)	-21	6	11	-8.5*	-2	-1.3
O=C(Nc1cccc2ccccc12)N1CC=CCC1	7	12	/	-0.1	-5	-1.6
CC(C)(Oc1ccc(Cl)cc1)C(=O)OCC(=O)N1CCCC1	-9	7	17	-0.1	3	0.05
CC(C)=CCc1c(O)cc(O)c2c(=O)c3c(CC=C(C)C)c(O)ccc3oc12	/	/	/	0.42	/	/
Cc1ccc(N=C(NO)c2nonc2N)cc1	9	41*	/	1.9	-3	-0.7
O=C(c1cc2ccccc2oc1=O)N(Cc1ccc2c(c1)OCO2)Cc1ccco1	-11	42*	50	-2.2	-8	-2.4
O=C(Nc1ccccc1N1CCOCC1)c1ccccc1NS(=O)(=O)c1ccc(F)cc1	-1	34*	/	/	2	0.13
